Source: ChEMBL document CHEMBL1145518, “Potent immune-modulating and anticancer effects of NKT cell stimulatory glycolipids” (2007)
Activity calls are given as the source filed them. The rule behind the calls is not given here.

Columns and labels:
[1] = Induction of IFN-gamma secretion in human CD161+ CD3+ NKT cells at 10 ug/ml after 18 hrs relative to basal level; type: functional
Procedure, shortened: (§1)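 Human Vα24i NKT cell lines were expanded for 10 days on irradiated (3,000 rad) autologous immature DCs with 10 units/ml IL-2. The cells (1 × 10^5) were cocultured with 5 × 10^4 irradiated immature CD14+ DCs plus glycolipid at 10 μg/ml. Supernatants were collected at 18 h and read on a 22-plex Luminex bead panel. Triplicates, mean ± SD.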

[2] = Induction of IL2 secretion in human CD161+ CD3+ NKT cells at 10 ug/ml after 18 hrs relative to basal level; type: functional; procedure, shortened: as §1
[3] = Induction of IL12p70 secretion in human CD161+ CD3+ NKT cells at 10 ug/ml after 18 hrs relative to basal level; type: functional; procedure, shortened: as §1
[4] = Induction of IL12p40 secretion in human CD161+ CD3+ NKT cells at 10 ug/ml after 18 hrs relative to basal level; type: functional; procedure, shortened: as §1
[5] = Induction of RANTES secretion in human CD161+ CD3+ NKT cells at 10 ug/ml after 18 hrs relative to basal level; type: functional; procedure, shortened: as §1
[6] = Induction of MIPalpha secretion in human CD161+ CD3+ NKT cells at 10 ug/ml after 18 hrs relative to basal level; type: functional; procedure, shortened: as §1
[7] = Induction of MCP1 secretion in human CD161+ CD3+ NKT cells at 10 ug/ml after 18 hrs relative to basal level; type: functional; procedure, shortened: as §1
[8] = Induction of IL8 secretion in human CD161+ CD3+ NKT cells at 10 ug/ml after 18 hrs relative to basal level; type: functional; procedure, shortened: as §1
[9] = Induction of TNFalpha secretion in human CD161+ CD3+ NKT cells at 10 ug/ml after 18 hrs relative to basal level; type: functional; procedure, shortened: as §1
[10] = tested on: Mus musculus; assay: Induction of IFN-gamma secretion in BALB/c mouse serum at 2 ug, iv after 18 hrs relative to control; type: functional
Procedure, shortened: (§2)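 BALB/c mice received an i.v. injection of 100 μl of glycolipid diluted to 20 μg/ml in saline from DMSO stock, with 1% DMSO as vehicle. Serum cytokines/chemokines were measured at 2 and 18 h after injection.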

[11] = tested on: Mus musculus; assay: Induction of IL1-beta secretion in BALB/c mouse serum at 2 ug, iv after 18 hrs relative to control; type: functional; procedure, shortened: as §2
[12] = tested on: Mus musculus; assay: Induction of IL2 secretion in BALB/c mouse serum at 2 ug, iv after 2 hrs relative to control; type: functional; procedure, shortened: as §2
[13] = tested on: Mus musculus; assay: Induction of IL12p70 secretion in BALB/c mouse serum at 2 ug, iv after 18 hrs relative to control; type: functional; procedure, shortened: as §2
[14] = tested on: Mus musculus; assay: Induction of IL12p40 secretion in BALB/c mouse serum at 2 ug, iv after 18 hrs relative to control; type: functional; procedure, shortened: as §2
[15] = tested on: Mus musculus; assay: Induction of RANTES secretion in BALB/c mouse serum at 2 ug, iv after 2 hrs relative to control; type: functional; procedure, shortened: as §2
[16] = tested on: Mus musculus; assay: Induction of MIPbeta secretion in BALB/c mouse serum at 2 ug, iv after 2 hrs relative to control; type: functional; procedure, shortened: as §2
[17] = tested on: Mus musculus; assay: Induction of MCP1 secretion in BALB/c mouse serum at 2 ug, iv after 2 hrs relative to control; type: functional; procedure, shortened: as §2
[18] = tested on: Mus musculus; assay: Induction of KC secretion in BALB/c mouse serum at 2 ug, iv after 2 hrs relative to control; type: functional; procedure, shortened: as §2
[19] = tested on: Mus musculus; assay: Induction of TNFalpha secretion in BALB/c mouse serum at 2 ug, iv after 18 hrs relative to control; type: functional; procedure, shortened: as §2
[20] = tested on: Mus musculus; assay: Induction of IL3 secretion in BALB/c mouse serum at 2 ug, iv after 2 hrs relative to control; type: functional; procedure, shortened: as §2
[21] = tested on: Mus musculus; assay: Induction of GM-CSF secretion in BALB/c mouse serum at 2 ug, iv after 2 hrs relative to control; type: functional; procedure, shortened: as §2
[22] = tested on: Mus musculus; assay: Induction of IL4 secretion in BALB/c mouse serum at 2 ug, iv after 2 hrs relative to control; type: functional; procedure, shortened: as §2
[23] = tested on: Mus musculus; assay: Induction of IL6 secretion in BALB/c mouse serum at 2 ug, iv after 2 hrs relative to control; type: functional; procedure, shortened: as §2
[24] = tested on: Mus musculus; assay: Induction of IL10 secretion in BALB/c mouse serum at 2 ug, iv after 18 hrs relative to control; type: functional; procedure, shortened: as §2
[25] = tested on: Mus musculus; assay: Induction of IL13 secretion in BALB/c mouse serum at 2 ug, iv after 2 hrs relative to control; type: functional; procedure, shortened: as §2
[26] = Induction of IL3 secretion in human CD161+ CD3+ NKT cells at 10 ug/ml after 18 hrs relative to basal level; type: functional; procedure, shortened: as §1
[27] = Induction of GM-CSF secretion in human CD161+ CD3+ NKT cells at 10 ug/ml after 18 hrs relative to basal level; type: functional; procedure, shortened: as §1
[28] = Induction of IL15 secretion in human CD161+ CD3+ NKT cells at 10 ug/ml after 18 hrs relative to basal level; type: functional; procedure, shortened: as §1
[29] = Induction of IL4 secretion in human CD161+ CD3+ NKT cells at 10 ug/ml after 18 hrs relative to basal level; type: functional; procedure, shortened: as §1
[30] = Induction of IL6 secretion in human CD161+ CD3+ NKT cells at 10 ug/ml after 18 hrs relative to basal level; type: functional; procedure, shortened: as §1
[31] = Induction of IL10 secretion in human CD161+ CD3+ NKT cells at 10 ug/ml after 18 hrs relative to basal level; type: functional; procedure, shortened: as §1
[32] = Induction of IL13 secretion in human CD161+ CD3+ NKT cells at 10 ug/ml after 18 hrs relative to basal level; type: functional; procedure, shortened: as §1
[33] = tested on: NKT; assay: Stimulation of cell expansion of human invariant CD161+/ Valpha24+/ CD56+/ CD3+ NKT cells by flow cytometry method; type: functional, cell-based
Procedure, shortened: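 CD56+ NK/NKT mixtures (2 × 10^6) were isolated from human leukopaks with anti-CD56 microbeads. They were cocultured with 4 × 10^5 autologous immature CD14+ DCs pulsed with glycolipid at 3 μg/ml, or with 0.3% DMSO, on day 2 for 18 h. Suspension cells were then transferred and kept in 100 units/ml IL-2 with fresh medium every 3 days. On day 9, CD161+/Vα24TCR+ cells were gated by flow cytometry and total Vα24i NKT cells counted. Triplicates, mean ± SD.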

[34] = tested on: Mus musculus; assay: Activation of dendritic cells in BALB/c mouse at 2 ug, iv after 72 hrs by flow cytometry; type: functional, organism-based
Procedure, shortened: (§3)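 BALB/c mice (n = 4/group) were given 100 μl of glycolipid at 20 μg/ml in saline i.v., or 100 μl of 1% DMSO. Spleens were harvested after 72 h and splenocyte subsets counted by flow cytometry: mature DCs as CD11c+/CD80+/CD86+, activated NK as U5A2-13Ag+/CD3−/CD69+, activated NKT as U5A2-13Ag+/CD3+/CD69+. Assays were run in duplicate, mean ± SD.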

[35] = tested on: Mus musculus; assay: Activation of natural killer cells in BALB/c mouse at 2 ug, iv after 72 hrs by flow cytometry; type: functional, organism-based; procedure, shortened: as §3
[36] = tested on: Mus musculus; assay: Activation of NKT cells in BALB/c mouse at 2 ug, iv after 72 hrs by flow cytometry; type: functional, organism-based; procedure, shortened: as §3
[37] = tested on: Mus musculus; assay: Activation of B cells in BALB/c mouse at 2 ug, iv after 72 hrs by flow cytometry; type: functional, organism-based
[38] = tested on: Mus musculus; assay: Increase in CD8/CD4 T cell ratio in BALB/c mouse at 2 ug, iv after 72 hrs by flow cytometry; type: functional, organism-based
[39] = tested on: TC1; assay: Antitumor activity in TC1 cells xenografted C57BL/6 mouse assessed as suppression of tumor growth at 2 ug, iv; type: functional, cell-based
Procedure, shortened: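 C57BL/6 mice (n = 5/group) were inoculated i.v. with TC-1 lung cancer cells. They were then treated i.v. with 2 μg glycolipid per mouse, or 100 μl of 1% DMSO, twice weekly for 4 weeks. Kaplan–Meier survival and body weight were followed, with tumor-free mice as an additional control.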

[40] = tested on: 4T1; assay: Antitumor activity in mouse 4T1 cells xenografted BALB/c mouse assessed as suppression of tumor growth at 2 ug, iv; type: functional, cell-based
Procedure, shortened: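 BALB/c mice (n = 6) were inoculated s.c. with 4T1 breast cancer cells. From day 3 they were treated i.v. with glycolipid or vehicle twice weekly for 4 weeks. Tumor volume was recorded every 3 days for 1 month, and survival was monitored up to 54 days.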

`CCCCCCCCCCCCCCCCCCCCCCCCCC(=O)N[C@@H](CO[C@H]1O[C@H](CO)[C@H](O)[C@H](OS(=O)(=O)[O-])[C@H]1O)[C@H](O)[C@H](O)CCCCCCCCCCCCCC.[Na+]` gave an Activity [1] of 3.3, an Activity [2] of 2.4 and an Activity [3] of 2.8. For the same compound, the Activity [4] was 2, the Activity [5] was 1.6 and the Activity [6] was 3.4. It also gave an Activity [7] of 1.4, an Activity [8] of 2.2 and an Activity [9] of 8.4. For the same compound, the Activity [10] was 160.8, the Activity [11] was 3.2 and the Activity [12] was 22. The Activity [13] was 1.4, the Activity [14] was 2.1 and the Activity [15] was 1.6. It also gave an Activity [16] of 2.5, an Activity [17] of 14.8 and an Activity [18] of 16.4. For the same compound, the Activity [19] was 36.3, the Activity [20] was 1.8 and the Activity [21] was 7.3. The Activity [22] was 42.9, the Activity [23] was 2.2 and the Activity [24] was 2.4. The Activity [25] was 2.4, the Activity [26] was 3.3 and the Activity [27] was 6.6. The Activity [28] was 2.3, the Activity [29] was 2.7 and the Activity [30] was 2.7. For the same compound, the Activity [31] was 2.5, the Activity [32] was 1.6 and the Activity [33] was “Active”. The Activity [34] was “Active”, the Activity [35] was “Active” and the Activity [36] was “Active”. For the same compound, the Activity [37] was “Active”.

Compound `CCCCCCCCCCCCCC[C@@H](O)[C@@H](O)[C@H](CO[C@H]1O[C@H](CO)[C@H](O)[C@H](O)[C@H]1O)NC(=O)CCCCCCCCCCc1ccccc1` has an Activity [1] of 6.2, an Activity [2] of 3.9 and an Activity [3] of 3. For the same compound, the Activity [4] was 2.1, the Activity [5] was 1.6 and the Activity [6] was 3.4. For the same compound, the Activity [7] was 0.6, the Activity [8] was 1.8 and the Activity [9] was 7.4. The Activity [38] was “Active”, the Activity [39] was “Active” and the Activity [40] was “Active”. The Activity [10] was 166.1, the Activity [11] was 3.4 and the Activity [12] was 50.5. It also gave an Activity [13] of 1.6, an Activity [14] of 2.4 and an Activity [15] of 2.2. For the same compound, the Activity [16] was 5.1, the Activity [17] was 23.6 and the Activity [18] was 6.9. It also gave an Activity [19] of 45.6, an Activity [20] of 1.9 and an Activity [21] of 2.7. For the same compound, the Activity [22] was 49.6, the Activity [23] was 5.8 and the Activity [24] was 1.3. It also gave an Activity [25] of 7.7, an Activity [26] of 2.5 and an Activity [27] of 5.4. For the same compound, the Activity [28] was 2.7, the Activity [29] was 1.9 and the Activity [30] was 2.1. The Activity [31] was 1.8, the Activity [32] was 1.6 and the Activity [33] was “Active”. For the same compound, the Activity [34] was “Active”, the Activity [35] was “Active” and the Activity [36] was “Active”. The Activity [37] was “Active”.

`CCCCCCCCCCCCCCCCCCCCCCCCCC(=O)N[C@@H](CO[C@H]1O[C@H](CO)[C@H](O)[C@H](O)[C@H]1O)[C@H](O)[C@H](O)CCCCc1ccccc1` showed an Activity [1] of 3.9, an Activity [2] of 1.9 and an Activity [3] of 2.1. It also gave an Activity [4] of 1.8, an Activity [5] of 2 and an Activity [6] of 3.5. For the same compound, the Activity [7] was 1.8, the Activity [8] was 2.3 and the Activity [9] was 3.4. The Activity [39] was “Active”, the Activity [40] was “Active” and the Activity [26] was 2.6. The Activity [27] was 5.8, the Activity [28] was 2.3 and the Activity [29] was 2.8. For the same compound, the Activity [30] was 1.9, the Activity [31] was 2 and the Activity [32] was 1.8. For the same compound, the Activity [33] was “Active”, the Activity [34] was “Active” and the Activity [35] was “Active”. For the same compound, the Activity [36] was “Active”.
